Data on 60 molecules can be found in PubChem BioAssay AID623869 (Vanderbilt High Throughput Screening Facility, 2012).

In all, about 2,100 compounds went through this assay and about 75 (4%) were called active. The sample holds actives, similar compounds and a random draw of the others, so the mix is not that of the screen.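 How the source made its calls: active means calcium fluorescence trace judged by eye to show a response, as agonist, enhancer of the glutamate response, or inhibitor; inactive means trace judged by eye to show no response.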

This experiment deals with Metabotropic glutamate receptor 8 (Rattus norvegicus) (UniProt P70579). Kind of experiment: rat mGlu8 modulation via Gqi9 calcium signal, confirmation, counter-screen for GIRK activator project, cell-based, HEK293 rmGlu8, Gqi9 chimera, Fluo-4 calcium (AID 623869). The following applies: HEK293 rmGlu8/Gqi9 calcium flux, Fluo-4 fluorescence; glutamate at EC20 added after compound. Summed up: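 Material: rat mGlu8 HEK-293 cells with transient Gqi9; medium: HEPES-buffered HBSS, pH 7.4; reagent: EC20 glutamate; dosing: one dose, 20 µM addition solution, 0.2% DMSO; incubation: compound 4 min before glutamate, then 2 min recording; measured by: Fluo-4 calcium fluorescence, 1 Hz; evaluation: F/F0 fluorescence traces judged visually for each well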
Chain of Metabotropic glutamate receptor 8 (Rattus norvegicus) (P70579 whole entry, looked up): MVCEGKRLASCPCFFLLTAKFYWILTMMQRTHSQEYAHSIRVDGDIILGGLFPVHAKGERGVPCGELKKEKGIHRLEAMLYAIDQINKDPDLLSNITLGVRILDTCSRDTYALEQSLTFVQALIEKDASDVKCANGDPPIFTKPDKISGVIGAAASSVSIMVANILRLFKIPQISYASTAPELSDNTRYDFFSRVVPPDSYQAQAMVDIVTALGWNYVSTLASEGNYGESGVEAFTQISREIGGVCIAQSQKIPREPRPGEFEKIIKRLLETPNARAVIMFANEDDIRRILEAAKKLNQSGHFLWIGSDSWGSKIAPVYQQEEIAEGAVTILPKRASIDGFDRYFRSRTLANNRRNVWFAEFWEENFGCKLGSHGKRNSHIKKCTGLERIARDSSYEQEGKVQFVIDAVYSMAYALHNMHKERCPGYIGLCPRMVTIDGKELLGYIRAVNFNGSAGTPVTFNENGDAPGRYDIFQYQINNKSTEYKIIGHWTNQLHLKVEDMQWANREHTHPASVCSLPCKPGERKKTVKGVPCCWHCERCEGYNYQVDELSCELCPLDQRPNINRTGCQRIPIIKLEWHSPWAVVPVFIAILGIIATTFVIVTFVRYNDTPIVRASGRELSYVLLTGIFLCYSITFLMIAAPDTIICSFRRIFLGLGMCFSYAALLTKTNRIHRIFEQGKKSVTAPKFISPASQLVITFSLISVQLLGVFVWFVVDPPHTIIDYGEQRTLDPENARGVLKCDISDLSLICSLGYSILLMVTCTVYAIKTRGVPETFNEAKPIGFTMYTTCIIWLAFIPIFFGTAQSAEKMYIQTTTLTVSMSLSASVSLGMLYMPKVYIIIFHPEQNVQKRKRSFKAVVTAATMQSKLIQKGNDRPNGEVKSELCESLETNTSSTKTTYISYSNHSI
For orientation: A counterscreen serves to expose hits that act by an unwanted route or on another target.
Take `O=C(NC(=S)N1CCN(Cc2ccccc2)CC1)c1ccccc1`: the outcome was “inactive; 0”.
As for `CC(=O)c1c(C)[nH]c(C(=O)CSc2ncnc3sc(-c4ccccc4)cc23)c1C`, the entry is “inactive; 0”.
As for `CCc1ccc2c(c1)c(N=NC1=NC(=O)CS1)c(O)n2C`, the entry is “inactive; 0”.
On to `C=CCNC(=S)Nc1sc2c(c1C(=O)OCC)CC(C)(CC)OC2` (stereo not given), for which the outcome is “inactive; 0”.
`O=C(N/N=C/c1ccccn1)c1ccc(Br)cc1`: the outcome was “inactive; 0”.
With `CSc1nc(-c2ccccc2)[nH]c(=S)c1C(C)=O`, the outcome is “inactive; 0”.
`CCCN(CCC)C(=S)NC(=O)c1ccc(-c2ccccc2)cc1`: the outcome was “inactive; 0”.
Under `Cc1cccc(C(=O)NC(=S)Nc2ccccc2C(F)(F)F)c1` stands “inactive; 0”; under `Cc1ccc2c(c1)NC(=O)CC(c1ccccc1)=N2`, “active; 2”.
As for `O=C(NC(=S)N1CCN(c2ccc(Cl)cc2[N+](=O)[O-])CC1)c1cccs1`, the entry is “inactive; 0”; as for `COc1ccccc1C1=Nn2c(nnc2C2CCCCC2)SC1`, “inactive; 0”; as for `CCOC(=O)c1ccccc1NC(=O)CSc1nnc(COc2ccccc2C)n1C`, “inactive; 0”.
As for `Cc1cccc(C(=O)NC(=S)NNC(=O)c2ccccc2Cl)c1`, the entry is “active; 1”; as for `CCc1ccc(NC(=S)NNC(=O)c2ccccc2OC(F)F)cc1`, “inactive; 0”.
In the case of `O=C(Nc1nc(-c2ccccc2)c(-c2ccccc2)o1)c1ccc(F)cc1`, the outcome is “inactive; 0”.
As for `COc1cc(/C=C2/SC(=S)NC2=O)ccc1OS(=O)(=O)c1ccc(C)cc1`, the entry is “inactive; 0”; as for `COc1ccc(C)cc1NC(=O)C(=O)NNC(=O)c1ccco1`, “inactive; 0”; as for `C/C(=N\NC(=O)c1ccc(Cl)cc1)c1ccc(Br)s1`, “inactive; 0”.
With `Oc1ccccc1CNc1ccc(Br)cn1`, the outcome is “active; -1”.
As for `Cc1[nH]n2c(=O)cc(C(C)(C)C)nc2c1-c1ccccc1`, the entry is “inactive; 0”; as for `COC(=O)c1onc(C(=O)c2ccccc2)c1C(=O)OC`, “inactive; 0”; as for `CCc1cccc(NC(=O)CSC2=NS(=O)(=O)c3ccccc32)c1`, “inactive; 0”.
Under `Cc1ccc(C)c(NC(=S)NNC(=O)c2csc3c2CCCC3)c1` stands “inactive; 0”; under `Cc1ccc(C(=O)NNC(=S)NC(=O)COc2ccccc2)cc1`, “active; 1”; under `Cc1cccc(C(=O)CC(=O)c2cc(Cl)ccc2O)c1`, “inactive; 0”.
Take `COC(=O)c1c(NS(=O)(=O)c2cccs2)sc2c1CCCC2`: the outcome is “inactive; 0”.
Consider `Brc1ccccc1-c1nnc2sc(-c3ccc4c(c3)OCCO4)nn12`, for which the outcome is “inactive; 0”.
As for `Cc1ccc(-c2csc3nc[nH]c(=S)c23)cc1C`, the entry is “inactive; 0”.
Consider `COC(=O)c1ccc(NC(=S)NC(=O)c2c(Cl)cnn2C)cc1`, for which the outcome is “inactive; 0”.
Under `CCOC(=O)c1c(NS(=O)(=O)Cc2ccccc2)sc2c1CCCC2` stands “inactive; 0”; under `CCOc1ccc(-c2nc(-c3ccncc3)no2)cc1OCC`, “inactive; 0”; under `Cc1ccccc1C(=O)NC(=S)NCCc1ccccc1`, “active; -1”.
In the case of `CCOC(=O)Cc1csc(NC(=S)NC(=O)c2ccccc2Br)n1`, the outcome is “inactive; 0”.
For the molecule `CCCCn1c(=S)[nH]c2c(oc3ccc(Cl)cc32)c1=O`, the outcome was “inactive; 0”.
Under `Cc1cccc(NC(=O)NC(=S)NC(=O)c2ccccc2)c1` stands “inactive; 0”; under `CCOc1ccc2nc(/N=C/c3c(C)[nH]n(-c4ccccc4)c3=O)sc2c1`, “inactive; 0”; under `COc1cc(NC(=O)C(=O)NNC(=O)C2CCCCC2)c(OC)cc1Cl`, “inactive; 0”.
On to `Fc1cccc2sc(Nc3nnc(-c4ccco4)o3)nc12`, for which the outcome is “inactive; 0”.
As for `COC(=O)c1sc(NC(=S)NC(=O)c2ccccc2)nc1C`, the entry is “inactive; 0”; as for `O=C1NC(=S)SC1=C1CCCCCC1`, “inactive; 0”; as for `COc1cc(/C=C(\C#N)C(=O)Nc2cccnc2)ccc1OC(C)C`, “active; 2”.
Under `O=C(COc1ccccc1)NC(=S)N1CCc2ccccc21` stands “inactive; 0”.
Under `COc1ccc(N2CCN(c3nc4c(c(=O)n(C)c(=O)n4C)n3Cc3ccccc3)CC2)cc1` stands “inactive; 0”; under `CCC(=O)N1CCN(c2ccccc2NC(=O)COc2cccc(C)c2)CC1`, “inactive; 0”.
Take `COc1cc(/C=C2\S/C(=N/S(=O)(=O)c3ccc(C)cc3)NC2=O)c([N+](=O)[O-])cc1OC`: the outcome is “active; 2”.
With `CCC1(c2ccc(Cl)cc2)NC(=S)N(c2ccccc2)N1` (stereo not given), the outcome was “inactive; 0”.
With `CNC(=S)N/N=C1\C(=O)c2cccc3cccc1c23`, the outcome was “inactive; 0”.
Under `COC(=O)c1ccccc1NC(=S)NC(=O)COc1ccc(C)cc1` stands “inactive; 0”.
As for `Cc1cccc(NC(=S)NNC(=O)c2sccc2C)c1`, the entry is “inactive; 0”; as for `Cc1cc([N+](=O)[O-])ccc1-c1ccc(C2Nc3ccccc3C(=O)N2O)o1` (stereo not given), “active; 2”.
As for `C=CCNC(=S)Nc1sc2c(c1C(=O)OCC)CC(C(C)C)OC2` (stereo not given), the entry is “inactive; 0”; as for `CCCn1c(=O)c2ccccc2n2c(SCCOc3ccccc3F)nnc12`, “active; 2”.
Regarding `O=C(COc1ccccc1)NNC(=S)NC(=O)c1ccc(Cl)cc1Cl`, the outcome is “active; 1”.
For the molecule `CC1(C)CC(=O)C2=C(C1)OC(/N=C/N1CCOCC1)=C(C#N)C2c1ccccc1` (stereo not given), the outcome is “inactive; 0”.
As for `Cn1c(=O)c2c(nc(-n3ccnc3)n2Cc2ccccc2)n(C)c1=O`, the outcome is “inactive; 0”.
Turning to `Cc1ccc(C(=O)NNC(=S)NC(=O)c2ccc(Cl)cc2Cl)cc1`, the outcome was “inactive; 4”.
Under `COC(=O)c1ccc(NS(=O)(=O)c2ccc(SC)cc2)cc1` stands “inactive; 0”.
Turning to `CCOC(=S)NC(=O)c1sc2ccccc2c1Cl`, the outcome is “inactive; 0”.
Under `O=C(NNC(=O)c1cccs1)Nc1cccc(Cl)c1` stands “inactive; 0”; under `COc1ccc(-c2nnc(CSc3nc4ccccc4c(=O)n3C)o2)cc1OC`, “active; 2”.
